Results gathered from unrelated publications.
Each line is one published result; the experiments were not run side by side.
Observed: microbial growth

SMILES	organism	technique	strain	time	MIC
O=C1NC(=S)S/C1=C\c1c2ccccc2c(-c2ccc(N(c3ccccc3)c3ccccc3)cc2)c2ccccc12	Streptococcus pyogenes	broth dilution	ATCC19615		> 1000 µg/mL
O=C(Nc1ccc2c(c1)OC(F)(F)O2)Nc1ccc(Cl)c(C(F)(F)F)c1	Klebsiella aerogenes		DSM30053		> 100 µM
O=C1NC(=S)N/C1=C\c1c2ccccc2c(-c2ccc(N(c3ccccc3)c3ccccc3)cc2)c2ccccc12	Streptococcus mutans	broth dilution	ATCC25175		> 1000 µg/mL
CCCCCCC/C=C/C(=O)N1C(=O)/C(=C(\O)c2ccc(O)cc2)C(=O)C1CC(C)C (stereo not drawn)	Stenotrophomonas maltophilia		ATCC13637		200 µg/mL
C/C(=C\c1ccc(C#N)cc1)C(=O)Nc1ccc(C(=O)N[C@@H](CC(N)=O)C(=O)Nc2ccc(C(=O)Nc3ccc(C(=O)Nc4ccc(C(=O)O)cc4)c(O)c3OC(C)C)cc2)cc1	Klebsiella aerogenes		DSM30053		0.25 µg/mL
CCCCCCC/C=C/C(=O)N1C(=O)/C(=C(\O)c2ccc(OCOCCOC)cc2)C(=O)C1CC(C)C (stereo not drawn)	Stenotrophomonas maltophilia		ATCC13637		200 µg/mL
O=C1NC(=S)S/C1=C\c1ccc(-c2ccc(N(c3ccccc3)c3ccccc3)cc2)c2ccccc12	Streptococcus pyogenes	broth dilution	ATCC19615		1000 µg/mL
CCc1cc(Nc2cc(=O)n(CCCCO)c(=O)[nH]2)ccc1C	Bifidobacterium	agar dilution		48 h	> 32 µg/mL
CCCCCCC/C=C/C(=O)N1C(=O)/C(=C(/C)O)C(=O)C1CCCCN (stereo not drawn)	Stenotrophomonas maltophilia		ATCC13637		> 200 µg/mL
O=c1[nH]c(NCc2ccc(Cl)c(Cl)c2)nc2ncn(CCN3CCOCC3)c12	Bifidobacterium	agar dilution		48 h	> 32 µg/mL
O=C(O)c1cn(C2CC2)c2cc(N3CCNCC3)c(F)cc2c1=O	Klebsiella aerogenes		DSM30053		0.125 µg/mL
O=C1NC(=S)N/C1=C\c1ccc(-c2ccc(N(c3ccccc3)c3ccccc3)cc2)c2ccccc12	Streptococcus mutans	broth dilution	ATCC25175		> 1000 µg/mL
CCCCCCC/C=C/C(=O)N1CC(=O)/C(=C(\C)O)C1=O	Stenotrophomonas maltophilia		ATCC13637		100 µg/mL
O=C1NC(=S)S/C1=C\c1ccc(-c2ccc(N(c3ccccc3)c3ccccc3)cc2)cc1	Streptococcus mutans	broth dilution	ATCC25175		1000 µg/mL
CO[C@@H](C(N)=O)[C@H](NC(=O)c1ccc(NC(=O)c2ccc(C#N)cc2)cc1)C(=O)Nc1ccc(C(=O)Nc2ccc(C(=O)Nc3ccc(C(=O)O)cc3)c(O)c2OC(C)C)cc1	Klebsiella aerogenes		DSM30053		2 µg/mL
